Measured values: PMC6543826 (Bioorganic chemistry, 2018)
Where “and” joins values, the source holds several entries; their conditions need not be identical. Equal values may be shown once.

Assays:
[1] = test system: SN12C; assay: cells; type: cell-based; conditions: 10^−5 M, 48 h
[2] = test system: SF-268; assay: cells; type: cell-based; conditions: SF-268, 10^−5 M, 48 h
[3] = test system: SK-OV-3; assay: cells; type: cell-based; conditions: SK-OV-3, 10^−5 M, 48 h
[4] = test system: KM 12; assay: cells; type: cell-based; conditions: KM 12, 10^−5 M, 48 h
[5] = test system: M14; assay: cells; type: cell-based; conditions: M14, 10^−5 M, 48 h
[6] = molecular target: ERK2 (Rattus norvegicus, UniProt P63086); assay: in vitro radioactive kinase assay, Ets-1 phosphorylation by ERK2; type: biochemical
Chain of ERK2 (P63086 whole entry): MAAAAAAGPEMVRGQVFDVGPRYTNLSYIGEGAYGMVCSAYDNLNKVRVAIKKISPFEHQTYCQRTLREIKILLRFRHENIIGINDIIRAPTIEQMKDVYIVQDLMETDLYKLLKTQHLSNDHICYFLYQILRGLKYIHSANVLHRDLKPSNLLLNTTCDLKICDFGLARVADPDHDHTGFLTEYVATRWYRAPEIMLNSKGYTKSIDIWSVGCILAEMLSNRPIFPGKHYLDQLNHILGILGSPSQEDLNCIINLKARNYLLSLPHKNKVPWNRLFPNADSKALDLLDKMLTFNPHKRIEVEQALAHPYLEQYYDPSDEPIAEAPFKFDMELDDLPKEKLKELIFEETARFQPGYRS
In short: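 Activated rat ERK2 (2 nM) was tested with His-Ets-1 (1–138) at 28–30 °C in HEPES pH 7.5 buffer with 11 mM MgCl2, BSA and 5% DMSO. Reactions were started with [γ-32P]ATP (10 or 100 μM).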

[7] = test system: SW-620; assay: cells; type: cell-based; conditions: SW-620, 10^−5 M, 48 h
[8] = test system: NCI-H322M; assay: cells; type: cell-based; conditions: 10^−5 M, 48 h
[9] = test system: BT-549; assay: cells; type: cell-based; conditions: BT-549, 10^−5 M, 48 h
[10] = test system: DU-145; assay: cells; type: cell-based; conditions: DU-145, 10^−5 M, 48 h
[11] = test system: SF-295; assay: cells; type: cell-based; conditions: SF-295, 10^−5 M, 48 h
[12] = test system: NCI-H522; assay: cells; type: cell-based; conditions: NCI-H522, 10^−5 M, 48 h
[13] = test system: A549/ATCC; assay: cells; type: cell-based; conditions: A549/ATCC, 10^−5 M, 48 h
[14] = test system: T-47D; assay: cells; type: cell-based; conditions: T-47D, 10^−5 M, 48 h
[15] = test system: HCT-15; assay: cells; type: cell-based; conditions: HCT-15, 10^−5 M, 48 h
[16] = test system: UO-31; assay: cells; type: cell-based; conditions: UO-31, 10^−5 M, 48 h
[17] = test system: NCI-60 panel of tumor cell lines
[18] = test system: MCF7; assay: cells; type: cell-based; conditions: MCF7, 10^−5 M, 48 h
[19] = test system: UACC-62; assay: cells; type: cell-based; conditions: UACC-62, 10^−5 M, 48 h
[20] = test system: RPMI-8226; assay: cells; type: cell-based; conditions: RPMI-8226, 10^−5 M, 48 h
[21] = test system: SK-MEL-28; assay: cells; type: cell-based; conditions: SK-MEL-28, 10^−5 M, 48 h
[22] = test system: U251; assay: cells; type: cell-based; conditions: U251, 10^−5 M, 48 h
[23] = test system: NCI-H460; assay: cells; type: cell-based; conditions: NCI-H460, 10^−5 M, 48 h
[24] = test system: HOP-92; assay: cells; type: cell-based; conditions: HOP-92, 10^−5 M, 48 h
[25] = test system: OVCAR-4; assay: cells; type: cell-based; conditions: OVCAR-4, 10^−5 M, 48 h
[26] = test system: IGROV1; assay: cells; type: cell-based; conditions: IGROV1, 10^−5 M, 48 h
[27] = test system: OVCAR-8; assay: cells; type: cell-based; conditions: OVCAR-8, 10^−5 M, 48 h
[28] = molecular target: ERK1 (Homo sapiens, UniProt P27361); assay: in vitro radioactive kinase assay, Ets-1 phosphorylation by ERK1; type: biochemical; conditions: ERK1 IC50, 100 μM ATP, 10 μM Ets-1
Chain of ERK1 (P27361 whole entry, species assumed): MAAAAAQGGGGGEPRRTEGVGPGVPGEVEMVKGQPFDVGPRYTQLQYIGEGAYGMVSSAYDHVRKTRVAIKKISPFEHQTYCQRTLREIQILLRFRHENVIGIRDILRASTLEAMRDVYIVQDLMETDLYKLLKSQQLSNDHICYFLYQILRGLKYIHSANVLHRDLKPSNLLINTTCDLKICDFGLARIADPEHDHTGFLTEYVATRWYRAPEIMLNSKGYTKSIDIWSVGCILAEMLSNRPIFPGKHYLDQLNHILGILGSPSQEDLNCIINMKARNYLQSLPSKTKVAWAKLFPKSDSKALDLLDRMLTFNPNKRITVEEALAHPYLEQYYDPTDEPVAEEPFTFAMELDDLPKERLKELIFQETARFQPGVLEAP
In short: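 Radiometric assay at 28–30 °C in 25 mM HEPES pH 7.5, 50 mM KCl, 0.1 mM EDTA/EGTA, 2 mM DTT, 11 mM MgCl2, 10 μg mL−1 BSA and 5% DMSO (final). 2 nM activated ERK1 was used with 10 μM His-Ets-1 (1–138). Reactions were started with [γ-32P]ATP (10 or 100 μM). IC50 came from fitting rate versus inhibitor concentration to a hyperbolic decay equation.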

[29] = test system: OVCAR-5; assay: cells; type: cell-based; conditions: OVCAR-5, 10^−5 M, 48 h
[30] = test system: RXF 393; assay: cells; type: cell-based; conditions: RXF 393, 10^−5 M, 48 h
[31] = test system: MALME-3M; assay: cells; type: cell-based; conditions: MALME-3M, 10^−5 M, 48 h
[32] = test system: SNB-75; assay: cells; type: cell-based; conditions: SNB-75, 10^−5 M, 48 h

O=C1C(Cl)=C(c2c(O)c3c(=O)n(-c4ccccc4)c4ccccc4c3oc2=O)C(=O)c2ccccc21 [compound 6, 3-(3-Chloro-1,4-dioxo-1,4-dihydronaphthalen-2-yl)-4-hydroxy-6-phenyl-2H-pyrano[3,2-c]quinoline-2,5(6H)-dione]
Growth percent (G%) [1]: −14.11%
Growth percent (G%) [2]: 34.32%
Growth percent (G%) [3]: 67.28%
Growth percent (G%) [4]: 18.86%
Growth percent (G%) [5]: 44.74%
effect of excess Ets-1 (100 μM) on inhibition of ERK2 ([6]; 5 μM inhibitor, 100 μM vs 10 μM Ets-1, 100 μM ATP): did not rescue
IC50 ([6]; ERK2 IC50, 10 μM ATP): 90 nM and 86 nM
IC50 ([6]; ERK2 IC50, 100 μM ATP, 10 μM Ets-1): ~160 nM and 160 nM
IC50 ([6]; ERK2 IC50 at 100 μM ATP /10mM Ets-1, Table 4, 100 μM ATP /10mM Ets-1): 160 ± 20 nM
Growth percent (G%) [7]: 18.61%
Growth percent (G%) [8]: 63.53%
Growth percent (G%) [9]: 12.26%
Growth percent (G%) [10]: 34.21%
Growth percent (G%) [11]: 18.38%
Growth percent (G%) [12]: 19.42%
Growth percent (G%) [13]: 37.73%
Growth percent (G%) [14]: 4.47%
Growth percent (G%) [15]: 66.56%
Growth percent (G%) [16]: 64.18%
NCI Cytotoxicity Screening Average G% ([17]; Table 4, 10 μM one-dose screen): 35%
Average G% ([17]; average over tested NCI-60 cell lines, 10^−5 M (10 μM), 48 h): 35.49%
Growth percent (G%) [18]: 51.60%
Growth percent (G%) [19]: 13.17%
Growth percent (G%) [20]: 19.65%
Growth percent (G%) [21]: 39.37%
Growth percent (G%) [22]: 21.15%
Growth percent (G%) [23]: 33.57%
Growth percent (G%) [24]: 80.01%
Growth percent (G%) [25]: 18.80%
Growth percent (G%) [26]: 71.85%
Growth percent (G%) [27]: 48.24%
IC50 [28]: 190 ± 10 nM
Growth percent (G%) [29]: 88.70%
Growth percent (G%) [30]: 69.20%
Growth percent (G%) [31]: 42.00%
Growth percent (G%) [32]: 31.77%
